Experimental data reported in ChEMBL document CHEMBL1152472, “AdeIJK, a resistance-nodulation-cell division pump effluxing multiple antibiotics in Acinetobacter baumannii” (2008).
≈ marks a conversion by molar mass, not a printed value.

Tests used:
Acinetobacter baumannii [1] = assay: Antimicrobial activity against Acinetobacter baumannii BM4454 isolated from patient with urinary tract infection by E test; type: functional; conditions: BM4454, Urine
Outline: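 MIC read by E-test strip on solid medium against the multiresistant AdeABC-overexpressing urinary isolate. Strains were grown at 37°C in brain heart infusion or LB.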

Acinetobacter baumannii [2] = assay: Antimicrobial activity against Acinetobacter baumannii BM4652 expressing adeABC adeIJK double mutant isolated from patient with urinary tract infection by E test; type: functional; conditions: BM4652, Urine
Outline: (§1)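 MICs determined on solid medium (Mueller-Hinton agar) by E-test. The strains are deletion-insertion derivatives of multiresistant urinary isolate BM4454 that lack adeIJK, adeABC or both. Strains were grown at 37°C in brain heart infusion broth or agar or in LB.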

Acinetobacter baumannii [3] = assay: Antimicrobial activity against Acinetobacter baumannii BM4579 expressing deltaadeIJK genes isolated from patient with urinary tract infection by E test; type: functional; conditions: BM4579, Urine; outline: as §1
Acinetobacter baumannii [4] = assay: Antimicrobial activity against Acinetobacter baumannii BM4652 expressing adeIJK genes with pAT807 isolated from patient with urinary tract infection by E test; type: functional; conditions: BM4652, Urine
Outline: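 E-test MIC on solid medium, with 0.005 mM IPTG added to induce adeIJK carried on plasmid pAT807 in the ΔadeIJK host. Growth was at 37°C.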

Acinetobacter baumannii [5] = assay: Antimicrobial activity against Acinetobacter baumannii BM4651 expressing deltaadeABC genes isolated from patient with urinary tract infection by E test; conditions: BM4651, Urine
Acinetobacter baumannii [6] = assay: Antimicrobial activity against Acinetobacter baumannii BM4579 expressing adeIJK genes with pAT807 isolated from patient with urinary tract infection by E test; conditions: BM4579, Urine
Acinetobacter baumannii [7] = assay: Antimicrobial activity against Acinetobacter baumannii BM4454 isolated from patient with urinary tract infection by agar dilution method; type: functional; conditions: BM4454, Urine
Outline: (§2)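 MIC by agar dilution, the method used for ticarcillin and SDS. Strains were grown at 37°C in brain heart infusion or LB.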

Acinetobacter baumannii [8] = assay: Antimicrobial activity against Acinetobacter baumannii BM4652 expressing adeABC adeIJK double mutant isolated from patient with urinary tract infection by agar dilution method; type: functional; conditions: BM4652, Urine
Outline: (§3)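 MICs determined by agar dilution on Mueller-Hinton agar with 10^4 CFU/spot; this method was used for ticarcillin and SDS. The strains are ΔadeIJK or ΔadeABC ΔadeIJK deletion-insertion derivatives of urinary isolate BM4454, grown at 37°C in brain heart infusion or LB medium.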

Acinetobacter baumannii [9] = assay: Antimicrobial activity against Acinetobacter baumannii BM4652 expressing adeIJK genes with pAT807 isolated from patient with urinary tract infection by agar dilution method; type: functional; conditions: BM4652, Urine
Outline: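 Agar-dilution MIC (ticarcillin, SDS), with 0.005 mM IPTG added to induce plasmid pAT807-borne adeIJK in the ΔadeIJK background. Growth was at 37°C.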

Acinetobacter baumannii [10] = assay: Antimicrobial activity against Acinetobacter baumannii BM4579 expressing deltaadeIJK genes isolated from patient with urinary tract infection by agar dilution method; type: functional; conditions: BM4579, Urine; outline: as §3
Acinetobacter baumannii [11] = assay: Antimicrobial activity against Acinetobacter baumannii BM4579 expressing adeIJK genes with pAT807 isolated from patient with urinary tract infection by E test; type: functional; conditions: BM4579, Urine, in the assay text read “agar dilution method” for “E test”
Acinetobacter baumannii [12] = assay: Antimicrobial activity against Acinetobacter baumannii BM4651 expressing deltaadeIJK genes isolated from patient with urinary tract infection by agar dilution method; type: functional; conditions: BM4651, Urine, in the assay text read “deltaadeABC” for “deltaadeIJK”; outline: as §2

Compound | MIC (Acinetobacter baumannii [1]) [µg/mL] | MIC (Acinetobacter baumannii [2]) [µg/mL] | MIC (Acinetobacter baumannii [3]) [µg/mL] | MIC (Acinetobacter baumannii [4]) [µg/mL] | MIC (Acinetobacter baumannii [5]) [µg/mL] | MIC (Acinetobacter baumannii [6]) [µg/mL] | MIC (Acinetobacter baumannii [7]) [µg/mL] | MIC (Acinetobacter baumannii [8]) [µg/mL] | MIC (Acinetobacter baumannii [9]) [µg/mL] | MIC (Acinetobacter baumannii [10]) [µg/mL] | MIC (Acinetobacter baumannii [11]) [µg/mL] | MIC (Acinetobacter baumannii [12]) [µg/mL]
CC[C@H]1OC(=O)[C@H](C)[C@@H](O[C@H]2C[C@@](C)(OC)[C@@H](O)[C@H](C)O2)[C@H](C)[C@@H](O[C@@H]2O[C@H](C)C[C@H](N(C)C)[C@H]2O)[C@](C)(O)C[C@@H](C)CN(C)[C@H](C)[C@@H](O)[C@]1(C)O [AZITHROMYCIN] | 96 (≈ 128 µM) | 1.5 (≈ 2 µM) | 96 (≈ 128 µM) | 24 (≈ 32 µM) | 1.5 (≈ 2 µM) | 96 (≈ 128 µM) | – | – | – | – | – | –
CC[C@H]1OC(=O)[C@H](C)[C@@H](O[C@H]2C[C@@](C)(OC)[C@@H](O)[C@H](C)O2)[C@H](C)[C@@H](O[C@@H]2O[C@H](C)C[C@H](N(C)C)[C@H]2O)[C@](C)(O)C[C@@H](C)C(=O)[C@H](C)[C@@H](O)[C@]1(C)O [ERYTHROMYCIN] | 12 (≈ 16.4 µM) | 1.5 (≈ 2.04 µM) | 8 (≈ 10.9 µM) | 3 (≈ 4.09 µM) | 4 (≈ 5.45 µM) | 12 (≈ 16.4 µM) | – | – | – | – | – | –
CO/N=C(\C(=O)N[C@@H]1C(=O)N2C(C(=O)O)=C(COC(C)=O)CS[C@H]12)c1csc(N)n1 [CEFOTAXIME] | 8 (≈ 17.6 µM) | 1.5 (≈ 3.29 µM) | 1.5 (≈ 3.29 µM) | 0.25 (≈ 0.549 µM) | 8 (≈ 17.6 µM) | 3 (≈ 6.59 µM) | – | – | – | – | – | –
CC1(C)S[C@@H]2[C@H](NC(=O)[C@H](C(=O)O)c3ccsc3)C(=O)N2[C@H]1C(=O)O [TICARCILLIN] | – | – | – | – | – | – | 8 (≈ 20.8 µM) | 1 (≈ 2.6 µM) | > 256 | 1 (≈ 2.6 µM) | > 256 | 8 (≈ 20.8 µM)
CN(C)c1ccc(O)c2c1C[C@H]1C[C@H]3[C@H](N(C)C)C(O)=C(C(N)=O)C(=O)[C@@]3(O)C(O)=C1C2=O [MINOCYCLINE] | 1.5 (≈ 3.28 µM) | 0.064 (≈ 0.14 µM) | 0.25 (≈ 0.546 µM) | 0.75 (≈ 1.64 µM) | 0.5 (≈ 1.09 µM) | 1 (≈ 2.19 µM) | – | – | – | – | – | –
CO[C@H]1/C=C/O[C@@]2(C)Oc3c(C)c(O)c4c(O)c(c(/C=N/N5CCN(C)CC5)c(O)c4c3C2=O)NC(=O)/C(C)=C\C=C\[C@H](C)[C@H](O)[C@@H](C)[C@@H](O)[C@@H](C)[C@H](OC(C)=O)[C@@H]1C [RIFAMPIN] | 4 (≈ 4.86 µM) | 2 (≈ 2.43 µM) | 2 (≈ 2.43 µM) | 1.5 (≈ 1.82 µM) | 4 (≈ 4.86 µM) | 2 (≈ 2.43 µM) | – | – | – | – | – | –
C[C@@H](O)[C@H]1C(=O)N2C(C(=O)O)=C(SCCNC=N)C[C@H]12 [IMIPENEM ANHYDROUS] | 0.5 (≈ 1.67 µM) | 0.25 (≈ 0.835 µM) | 0.25 (≈ 0.835 µM) | 96 (≈ 321 µM) | 0.5 (≈ 1.67 µM) | 0.25 (≈ 0.835 µM) | – | – | – | – | – | –
O=C(N[C@H](CO)[C@H](O)c1ccc([N+](=O)[O-])cc1)C(Cl)Cl [CHLORAMPHENICOL] | 256 (≈ 792 µM) | 16 (≈ 49.5 µM) | 64 (≈ 198 µM) | 6 (≈ 18.6 µM) | 128 (≈ 396 µM) | 96 (≈ 297 µM) | – | – | – | – | – | –
CCC[C@@H]1C[C@@H](C(=O)N[C@@H]([C@H]2O[C@H](SC)[C@H](O)[C@@H](O)[C@H]2O)[C@H](C)Cl)N(C)C1 [CLINDAMYCIN] | > 256 | 2 (≈ 4.71 µM) | 48 (≈ 113 µM) | 2 (≈ 4.71 µM) | > 256 | 48 (≈ 113 µM) | – | – | – | – | – | –
C[C@H]1COc2c(N3CCN(C)CC3)c(F)cc3c(=O)c(C(=O)O)cn1c23.C[C@H]1COc2c(N3CCN(C)CC3)c(F)cc3c(=O)c(C(=O)O)cn1c23.O [LEVOFLOXACIN] | 12 | 0.38 | 6 | 2 | 3 | – | – | – | – | – | – | –
CN(C)[C@@H]1C(O)=C(C(N)=O)C(=O)[C@@]2(O)C(O)=C3C(=O)c4c(O)cccc4[C@@](C)(O)[C@H]3C[C@@H]12 [TETRACYCLINE] | 48 (≈ 108 µM) | 0.5 (≈ 1.13 µM) | 4 (≈ 9 µM) | 0.75 (≈ 1.69 µM) | 8 (≈ 18 µM) | 6 (≈ 13.5 µM) | – | – | – | – | – | –
CN(C)c1cc(NC(=O)CNC(C)(C)C)c(O)c2c1C[C@H]1C[C@H]3[C@H](N(C)C)C(O)=C(C(N)=O)C(=O)[C@@]3(O)C(O)=C1C2=O [TIGECYCLINE] | 4 (≈ 6.83 µM) | 0.047 (≈ 0.0803 µM) | 1.5 (≈ 2.56 µM) | 3 (≈ 5.12 µM) | 0.5 (≈ 0.854 µM) | 2 (≈ 3.41 µM) | – | – | – | – | – | –
COc1c(N2C[C@@H]3CCCN[C@@H]3C2)c(F)cc2c(=O)c(C(=O)O)cn(C3CC3)c12 [MOXIFLOXACIN] | 12 (≈ 29.9 µM) | 0.5 (≈ 1.25 µM) | 12 (≈ 29.9 µM) | – | 3 (≈ 7.47 µM) | 16 (≈ 39.9 µM) | – | – | – | – | – | –
CCn1cc(C(=O)O)c(=O)c2cc(F)c(N3CCN(C)CC3)cc21 [PEFLOXACIN] | 48 (≈ 144 µM) | 4 (≈ 12 µM) | 24 (≈ 72 µM) | 12 (≈ 36 µM) | 24 (≈ 72 µM) | 48 (≈ 144 µM) | – | – | – | – | – | –
